Laboratory results published in ChEMBL document CHEMBL1146533, “Antimicrobial and antiparasitic (+)-trans-hexahydrodibenzopyrans and analogues from Machaerium multiflorum” (J Nat Prod, 2003).
In brackets after ≈: the same amount, converted by molar mass. Activity calls are given as the source filed them. The rule behind the calls is not given here.

Tests used:
Candida albicans [1] = assay: Antimicrobial activity against Candida albicans ATCC 90028 by modified NCCLS method; format: functional, organism-based
Cryptococcus neoformans = assay: Antimicrobial activity against Cryptococcus neoformans ATCC 90113 by modified NCCLS method; format: functional, organism-based
Aspergillus fumigatus [2] = assay: Antimicrobial activity against Aspergillus fumigatus ATCC 90906 by modified NCCLS method; format: functional, organism-based
[3] = system: Mycobacterium intracellulare; assay: Antimicrobial activity against Mycobacterium intracellular by Alamar blue assay; format: functional, organism-based
Staphylococcus aureus [4] = assay: Antimicrobial activity against methicillin-resistant Staphylococcus aureus ATCC 43300 by modified NCCLS method; format: functional, organism-based
Staphylococcus aureus [5] = assay: Antimicrobial activity against Staphylococcus aureus ATCC 29213 by modified NCCLS method; format: functional, organism-based
Aspergillus fumigatus [6] = assay: Antimicrobial activity against Aspergillus fumigatus ATCC 90906 at 50 ug/mL by modified NCCLS method; format: functional, organism-based
Candida albicans [7] = assay: Antifungal activity against Candida albicans ATCC 90028 at 50 ug/mL by modified NCCLS method; format: functional, organism-based
[8] = system: Mycobacterium intracellulare; assay: Antimicrobial activity against Mycobacterium intracellular at 50 ug/mL by Alamar blue assay; format: functional
Vero = assay: Cytotoxicity against african green monkey Vero cells at 4.7 ug/mL; format: cell-based; settings: chlorocebus sabaeus
[9] = Selectivity index, ratio of IC50 for african green monkey (Cercopithecus aethiops) Vero cells to IC50 for chloroquine-sensitive Plasmodium falciparum D6; format: toxicity, cell-based; settings: read-out: Ratio IC50
Method in brief: (§1)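 Selectivity index calculated as IC50 in Vero cells divided by IC50 against P. falciparum.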

Plasmodium falciparum [10] = assay: Antimalarial activity against chloroquine-resistant Plasmodium falciparum W2; format: functional, organism-based
Leishmania donovani = assay: Antileishmanial activity against Leishmania donovani promastigotes after 72 hrs; format: functional, organism-based
[11] = Selectivity index, ratio of IC50 for african green monkey (Cercopithecus aethiops) Vero cells to IC50 for chloroquine-sensitive Plasmodium falciparum W2; format: toxicity, cell-based; settings: read-out: Ratio IC50; method in brief: as §1
Plasmodium falciparum [12] = assay: Antimalarial activity against chloroquine-sensitive Plasmodium falciparum D6; format: functional, organism-based

Row | Structure (SMILES) | MIC (Candida albicans [1]) | MIC (Aspergillus fumigatus [2]) | IC50 [3] | MIC [3] | MBC (Staphylococcus aureus [4]) | MIC (Staphylococcus aureus [4]) | IC50 (Staphylococcus aureus [5]) | IC50 (Candida albicans [1]) | Activity (Aspergillus fumigatus [6]) | IC50 (Cryptococcus neoformans) | IC50 (Staphylococcus aureus [4]) | MBC (Staphylococcus aureus [5]) | MIC (Staphylococcus aureus [5]) | Activity (Vero) | selectivity ratio [9] | IC50 (Plasmodium falciparum [10]) | IC50 (Leishmania donovani) | IC90 (Leishmania donovani) | selectivity ratio [11] | IC50 (Plasmodium falciparum [12]) | further results
1 | C[C@@H]1[C@H](O)[C@@H](C)/C=C/C=C/C=C/C=C/C=C/C=C/C=C/[C@H](O[C@@H]2O[C@H](C)[C@@H](O)[C@H](N)[C@@H]2O)C[C@@H]2O[C@](O)(C[C@@H](O)C[C@@H](O)[C@H](O)CC[C@@H](O)C[C@@H](O)CC(=O)O[C@H]1C)C[C@H](O)[C@H]2C(=O)O [AMPHOTERICIN B] | 0.31 µg/mL (≈ 0.335 µM) | 1.25 µg/mL (≈ 1.35 µM) | – | – | – | – | – | – | – | – | – | – | – | – | – | – | – | – | – | – | MIC (Cryptococcus neoformans): 0.63 µg/mL (≈ 0.682 µM)
2 | O=C(O)c1cn(C2CC2)c2cc(N3CCNCC3)c(F)cc2c1=O [CIPROFLOXACIN] | – | – | 0.45 µg/mL (≈ 1.36 µM) | 0.63 µg/mL (≈ 1.9 µM) | 0.31 µg/mL (≈ 0.936 µM) | 0.31 µg/mL (≈ 0.936 µM) | 0.15 µg/mL (≈ 0.453 µM) | – | – | – | – | – | – | – | – | – | – | – | – | – | –
3 | C=C(C)[C@H]1CC[C@H](C)C[C@@H]1c1c(O)cc(/C=C/c2ccccc2)cc1O [MACHAERIDIOL A] | 50 µg/mL (≈ 143 µM) | 12.5 µg/mL (≈ 35.9 µM) | 7 µg/mL (≈ 20.1 µM) | 12.5 µg/mL (≈ 35.9 µM) | 3.13 µg/mL (≈ 8.98 µM) | 1.56 µg/mL (≈ 4.48 µM) | 1 µg/mL (≈ 2.87 µM) | 3.5 µg/mL (≈ 10 µM) | inactive | 15 µg/mL (≈ 43 µM) | 1 µg/mL (≈ 2.87 µM) | 3.13 µg/mL (≈ 8.98 µM) | 1.56 µg/mL (≈ 4.48 µM) | – | – | – | – | – | – | – | Activity (Candida albicans [7]): inactive; Activity (Cryptococcus neoformans): inactive; MBC [8]: 50 µg/mL (≈ 143 µM)
4 | C=C(C)[C@H]1CC[C@H](C)C[C@@H]1c1c(O)cc(/C=C/c2ccccc2O)cc1O [MACHAERIDIOL B] | 6.25 µg/mL (≈ 17.1 µM) | 10 µg/mL (≈ 27.4 µM) | – | – | 6.25 µg/mL (≈ 17.1 µM) | 6.25 µg/mL (≈ 17.1 µM) | 2.6 µg/mL (≈ 7.13 µM) | 2 µg/mL (≈ 5.49 µM) | inactive | 3.5 µg/mL (≈ 9.6 µM) | 2 µg/mL (≈ 5.49 µM) | 6.25 µg/mL (≈ 17.1 µM) | 6.25 µg/mL (≈ 17.1 µM) | Non-toxic | > 7.4 | 0.22 µg/mL (≈ 0.604 µM) | 0.9 µg/mL (≈ 2.47 µM) | 8 µg/mL (≈ 21.9 µM) | > 22 | 0.64 µg/mL (≈ 1.76 µM) | Activity [3]: inactive; Activity (Candida albicans [7]): inactive
5 | C=C(C)[C@H]1CC[C@H](C)C[C@@H]1c1c(O)cc(-c2cc3ccccc3o2)cc1O [MACHAERIDIOL C] | – | – | 10 µg/mL (≈ 27.6 µM) | 25 µg/mL (≈ 69 µM) | 12.5 µg/mL (≈ 34.5 µM) | 6.25 µg/mL (≈ 17.2 µM) | 3 µg/mL (≈ 8.28 µM) | 45 µg/mL (≈ 124 µM) | – | 25 µg/mL (≈ 69 µM) | 3.5 µg/mL (≈ 9.66 µM) | 12.5 µg/mL (≈ 34.5 µM) | 6.25 µg/mL (≈ 17.2 µM) | Non-toxic | > 1.4 | 2.5 µg/mL (≈ 6.9 µM) | 3 µg/mL (≈ 8.28 µM) | 10 µg/mL (≈ 27.6 µM) | > 1.9 | 3.3 µg/mL (≈ 9.1 µM) | Activity (Aspergillus fumigatus [2]): inactive; Activity [8]: inactive
6 | C[C@H]1CC[C@H]2[C@H](C1)c1c(O)cc(/C=C/c3ccccc3O)cc1OC2(C)C [MACHAERIOL C] | – | 100 µg/mL (≈ 274 µM) | 20 µg/mL (≈ 54.9 µM) | – | 12.5 µg/mL (≈ 34.3 µM) | 1.56 µg/mL (≈ 4.28 µM) | 0.65 µg/mL (≈ 1.78 µM) | 20 µg/mL (≈ 54.9 µM) | inactive | 40 µg/mL (≈ 110 µM) | 0.7 µg/mL (≈ 1.92 µM) | 6.25 µg/mL (≈ 17.1 µM) | 1.56 µg/mL (≈ 4.28 µM) | Non-toxic | 1.6 | 3.7 µg/mL (≈ 10.2 µM) | 6 µg/mL (≈ 16.5 µM) | 12 µg/mL (≈ 32.9 µM) | 1.3 | 3 µg/mL (≈ 8.23 µM) | –
7 | C[C@@H]1C[C@@H]2c3c(O)cc(-c4cc5ccccc5o4)cc3OC(C)(C)[C@H]2C[C@H]1O [MACHAERIOL D] | – | – | – | – | – | – | 25 µg/mL (≈ 66.1 µM) | – | – | – | 30 µg/mL (≈ 79.3 µM) | – | 50 µg/mL (≈ 132 µM) | – | – | – | – | – | – | – | Activity (Candida albicans [1]): inactive; Activity [3]: inactive; Activity (Cryptococcus neoformans): inactive; Activity (Aspergillus fumigatus [2]): inactive; Activity (Staphylococcus aureus [4]): inactive
8 | N=C(N)c1ccc(OCCCCCOc2ccc(C(=N)N)cc2)cc1 [PENTAMIDINE] | – | – | – | – | – | – | – | – | – | – | – | – | – | – | – | – | 0.42 µg/mL (≈ 1.23 µM) | 1.5 µg/mL (≈ 4.41 µM) | – | – | –
